Bioassay records as filed in PubChem.
A selection: hits, their analogues and other compounds. The true share with any hit is near 11%.
WT yeast gro inh = growth inhibition of WT yeast, mitochondrial fusion screen; inhibition, % at 10 µM; mitochondrial fusion phenotypic screen, WT strain; hit rate 2.1% among 190,000; in the data active = inhibition above about 58%; tested in S. cerevisiae
G6PDH counter = counter-screen for G6PDH assay hits: L. mesenteroides G6PDH inhibition. Purified L. mesenteroides G6PDH, diaphorase/resazurin coupled fluorescence, 45 min. inhibition, % at 5 µM. hit rate 0.12% among 200,000
Diaphorase inh = diaphorase inhibition or chemical oxidation counter-screen; hit rate 0.69% among 190,000; diaphorase resazurin-to-resorufin fluorescence, NADH, 16 min; bacterial (C. kluyveri) enzyme, not human; inhibition, % at 20 µM; AID 1217;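 active = primary screen inhibition at 20 µM above a set limit, cut at about 50% in these data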
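Test system: diaphorase enzyme from Clostridium kluyveri; amount: diaphorase at 0.14 U/mL in enzyme working solution; detection: fluorescence of resorufin formed from resazurin, Ex 544/Em 590 nm; times: reaction incubation of 16 min at room temperature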
Lmaj promast = reduces viability of Leishmania major promastigotes. resazurin fluorescence viability. inhibition, % at 10 µM. hit rate 9% among 200,000. AID 1063;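 note: promastigotes grown with compound for 44 hours at 28 °C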
Diaphorase act = activates diaphorase or chemically reduces, flagging diaphorase assay artifacts. Diaphorase/resazurin coupled assay, resorufin fluorescence, 16 min; hits give high values; 1 = vehicle wells, 0 = NADH-free wells. activation factor at 20 µM. hit rate 0.005% among 190,000. AID 1229;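 active = diaphorase activity raised at least twofold by the compound at 20 µM; inactive = activation factor below 2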
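Material: Purified diaphorase enzyme from Clostridium kluyveri | Buffer or medium: 50 mM HEPES pH 7.4 with 4.542 mM MgCl2, 0.005% Tween 20 | Times: 16 min enzyme reaction, ambient temperature | Signal: Red resorufin fluorescence at 544/590 nm excitation/emission | Measure: Increased resorufin signal from activators or reducing compounds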
Large screens that a line does not name were inactive. Cut-off read from the data, not from the text of the source, unless noted: active = inhibition above about 50%; inactive = the rest.

CCc1nc(N2CCN(C(=O)c3ccco3)CC2)c2oc3ccccc3c2n1	Lmaj promast 83
Clc1cnc(N/N=C/c2ccco2)c(Cl)c1	Lmaj promast 67
OCC(O)C(O)C(O)C(O)C1NCCS1 (centres undefined)	none
Cc1ccc(/C=C/C(=O)Nc2sc3c(c2C#N)CCCC3)o1	none
CCCCN(CC)C(=O)Cn1cnc2ccc(S(=O)(=O)N3CCC(C)CC3)cc2c1=O	none
O=C1c2ccccc2C(O)(c2ncc[nH]2)N1CCc1ccccc1 (centres undefined)	Lmaj promast 95
c1coc(CNc2nc3ccccc3n2CCN2CCOCC2)c1	none
CCN(CC)c1ccc(/C=N/Nc2nc3ccccc3[nH]2)cc1	WT yeast gro inh 78.5, Lmaj promast 100.0
CC1(C(=O)NCc2cccnc2)CCC(=O)N1Cc1cccs1 (centres undefined)	none
CN(C)S(=O)(=O)c1cccc(NC(=O)CNCC2CCCCC2)c1	Lmaj promast 84
Cc1ccc(C(=O)N2CCN(c3ncccn3)CC2)cc1S(=O)(=O)N1CCCCC1	Lmaj promast 59
CCCCNC(=O)c1ccc2nc(-c3ccco3)c(-c3ccco3)nc2c1	Diaphorase inh 52.9
C/C(=N\NC(=O)c1ccccc1)c1ccc(-n2ccnc2)cc1	none
COc1ccc(OCC(=O)N2CCc3c([nH]c4ccccc34)C2c2ccccn2)cc1 (centres undefined)	none
CNC(=S)N/N=C/c1cccc(OCc2ccccc2F)c1	WT yeast gro inh 66.8
Cc1cc(/C([O-])=C(/C(=S)Nc2ccc(F)cc2)[n+]2ccccc2)c(C)n1-c1ccc(F)cc1	none
CCCOC(=O)c1cccc(Nc2nc(-c3cccnc3)nc3ccccc23)c1	Lmaj promast 56
Oc1c(N=NC(=S)Nc2ccccc2F)c2ccccc2n1Cc1ccc(F)cc1	Lmaj promast 91
Cc1cc(C(=O)Nn2c(-c3ccc(Br)cc3)nc3ccccc3c2=O)ccc1[N+](=O)[O-]	WT yeast gro inh 68
Cc1ccccc1Oc1cc(NC(=O)CCCn2nc(C)c([N+](=O)[O-])c2C)cc([N+](=O)[O-])c1	Lmaj promast 98
O=C1CC(c2ccccc2)CC(O)=C1C=NCCN1CCNCC1 (centres undefined)	none
COC(=O)C1=C(C(=O)OC)SC(=C2C(=S)C(C)(C)N(C(=O)CC(C)C)c3ccccc32)S1	none
O=S(=O)(NCc1ccc2c(c1)OCO2)c1cccc2cccnc12	Lmaj promast 92.3
CCN1C(=O)c2cccc3c(S(=O)(=O)NCc4ccccn4)ccc1c23	Lmaj promast 65
Cn1c(=O)n(C)c2cc(S(=O)(=O)NCc3ccccc3)ccc21	Lmaj promast 99
CCNC(=O)N1CCCC(C(=O)c2ccc(OC)c(OC)c2)C1 (centres undefined)	none
CCC(=O)N[C@@H]1CC(C(C)(C)NC(=O)CC)CC=C1C (some centres undefined)	none
COc1ccc(NC(=O)CN(c2ccc([N+](=O)[O-])cc2)S(=O)(=O)c2ccccc2)cc1	none
Cc1ccc(C(NC(=O)NC(C)c2ccccc2)C(Cl)(Cl)Cl)cc1F (centres undefined)	WT yeast gro inh 64.0
Cc1[nH]c2ccccc2c1C(=O)NS(=O)(=O)Nc1ccc(F)cc1	none
COc1cc(-c2nnc(NC(=O)c3ccc(S(=O)(=O)N4CCOCC4)cc3)o2)cc(OC)c1OC	none
CCc1ccc(OCc2nnc(SCC(=O)Nc3cccc(C(=O)N4CCOCC4)c3)o2)cc1	none
COc1ccc(NC(=O)c2cccnc2SC)cc1S(=O)(=O)N1CCCCC1	none
CCOC(=O)C1CCCN(C(=O)c2cc(-c3ccc(C)cc3)nc3ccccc23)C1 (centres undefined)	none
NC1=NC(=O)C(CC(=O)c2ccc(Cl)cc2)S1 (centres undefined)	none
O=C(O)/C=C/c1ccc(S(=O)(=O)NCc2ccco2)cc1	none
CC(=O)Nc1cccc(-c2csc(Nc3ccccn3)n2)c1	none
CN(Cc1ccccc1)C(=O)c1ccc([N+](=O)[O-])o1	Lmaj promast 86
COc1ccc(Nc2nc3[nH]c(=O)cc(O)c3s2)cc1	Diaphorase inh 69
COc1ccc(S(=O)(=O)N(C(=O)c2ccco2)c2cc3sc(=O)oc3c3ccccc23)cc1	Lmaj promast 99
O=C(NCc1cccnc1)c1cccc(Cl)c1	none
Cc1ccc(S(=O)(=O)N(C)C)cc1-n1c(SCC(=O)Nc2ccccc2)nc2ccccc2c1=O	Lmaj promast 89
Nc1ccc2oc(C3CCCCC3)nc2c1	none
Cc1nn(Cc2ccc(Cl)cc2)c(C)c1NC(=O)CCCn1nc([N+](=O)[O-])c(Cl)c1C	none
CC(C)CCNC(=O)CN(Cc1ccc2c(c1)OCO2)C(=O)Cn1nnc(-c2cccs2)n1	none
C=CCNC1=C(Cl)C(=O)N(c2cccc(Cl)c2Cl)C1=O	WT yeast gro inh 64
CCOCCCNCc1ccc(OCc2ccccc2C)c(OC)c1	Lmaj promast 98
COc1cc(-c2nc(-c3ccccc3)c(-c3ccc(F)cc3)[nH]2)cc2c1OCO2	none
CC(C)c1ccc(CN2CC(C(=O)Nc3ccccc3)CC2=O)cc1 (centres undefined)	Lmaj promast 62
COC(=O)C1=CN(C(C)C)C=C(C(=O)OC)C1c1cc(Br)c(OC)c(OC)c1	Lmaj promast 100
c1ccc(-c2nc3ccccc3c3nc4ccccc4n23)cc1	none
O=C(CNC(=S)N(Cc1ccccc1)Cc1cccs1)NCc1ccc(F)cc1	WT yeast gro inh 61
CC(C)(CO)NCc1cc(Br)ccc1OCc1ccccc1	none
COc1cc2c(cc1OC)CN(c1ccc(-c3ccccc3OC)nn1)CC2	Lmaj promast 100
COc1ccc(N(C(=O)COc2ccc(C)cc2)S(=O)(=O)c2ccc(C)cc2)cc1	none
Cc1cc(C)c(S(=O)(=O)NCCc2ccccc2)c(C)c1	none
CC1CCCCC1NC(=S)Nc1ccc(SC(F)F)cc1 (centres undefined)	WT yeast gro inh 69
Nc1nc(-c2ccc3c(c2)CCCC3)cs1	WT yeast gro inh 81.3
N#CC1=C(SCC(N)=O)NC2=C(C(=O)c3ccccc32)C1c1ccc(Cl)cc1 (centres undefined)	none
CC(C)C1CC(CCN)(Cc2ccccc2)CCO1 (centres undefined)	none
Cc1nn(CC(=O)OCC(=O)Nc2ccccc2[N+](=O)[O-])c(C)c1[N+](=O)[O-]	Lmaj promast 65
CCNc1nc(NC(C)(C)C)nc(N(CC)n2cnnc2)n1	none
Cc1ccc(S(=O)(=O)N/N=C\C=C\c2ccccc2)cc1	Lmaj promast 83
O=C(Nc1ccccc1)/C(=C/c1ccc2c(c1)OCO2)NC(=O)c1ccco1	none
O=C(CSc1nc2ccccc2o1)Nc1nccs1	none
CCCCCCCc1nn2c(=O)cc(O)nc2s1	none
CCCN1CCN(C(=S)NCc2ccc(Cl)cc2)CC1	Lmaj promast 81.0
